# Shown are actives, neighbours in structure and some others; about 1.8% of the full set was active somewhere.
# STAT1 blocker: STAT1 signaling inhibition | NIH 3T3 STAT1-luciferase reporter, IFN-gamma, luminescence | inhibition, % at 5.5 µM | hit rate 0.35% among 200,000;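 active = inhibition above a set limit, the mean inhibition across all tested compounds plus 3 SD, cut at about 34% in these data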;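 also: 0% = IFN-gamma with DMSO and 100% = IFN-gamma with 300 µM nifuroxazide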
# TRAIL sens C8: sensitizes caspase-8 expressing cells to TRAIL; NB7+C8 cells + TRAIL, ATPlite viability luminescence; inhibition (viability loss, TRAIL sensitization), % at 10 µM; hit rate 1% among 360,000; AID 624354;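 active = compounds causing at least 50% loss of cell viability in the single-dose screen, relative to plate controls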
# PPC-1+TRAIL kill: kills PPC-1 cancer cells in the presence of TRAIL | PPC-1 cells + TRAIL, ATPLite viability luminescence | cell killing (% activity), % at 4 µM or 5 µM | hit rate 0.41% among 220,000;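 active = cell killing above 50% in the first pass at 4 µM, then a duplicate retest at 5 µM averaging 50% or more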;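 also: plate controls were cells with TRAIL plus DMSO for no effect and medium-only wells lacking cells for full effect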
# STAT3 act: activators of IL-6 induced STAT3 signaling; U3A cells, IL-6 STAT3-luciferase reporter, luminescence; 100% = signal with IL-6 EC80 alone; activation (% of control), % at 5.6 µM; hit rate 0.91% among 190,000;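 active = activation above the screen-wide mean of compound activation plus 3 SD, cut at about 130% in these data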;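 also: 0% = background luminescence of wells with medium and substrate only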
#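 Material: human U3A cells carrying STAT3-luciferase construct. Measured by: reporter luminescence signal. Timing: compound 1 h, then IL-6 6 h at 37 °C.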
# STAT3 blocker: inhibitors of IL-6 induced STAT3 signaling. U3A cells, IL-6 STAT3-luciferase reporter, luminescence; host cell line lacks STAT1. inhibition, % at 5.5 µM. hit rate 0.89% among 190,000;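 active = inhibition above the mean inhibition across all screened compounds plus 3 SD, cut at about 44% in these data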;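 also: 0% = DMSO only wells and 100% = 100 µM nifuroxazide control wells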
# Active calls of the source: *; . = not tested or not shown.
SMILES,STAT1 blocker,TRAIL sens C8,PPC-1+TRAIL kill,STAT3 act,STAT3 blocker
C(=NN1CCCCCC1)c1cccc2ccccc12,.,-4,.,.,.
CCOC(=O)N1CCN(C(=O)c2ccc3c(=O)n(-c4ccc(OC)cc4)c(=S)[nH]c3c2)CC1,10,5,-37,99,8
COc1ccc(CS(=O)(=O)/C(Cl)=C(/Cl)C(=O)Nc2ccc(OC)nc2)cc1,-27,90*,16,108,-4
CCCOc1cccc(C(=O)Nc2ccc3c(c2)OCCO3)c1,.,52*,.,.,.
CCOC(=O)c1ccc2nc(Nc3nc4ccc(F)cc4s3)sc2c1,43*,8,30,38,73*
COCCN(C(=O)c1ccc(-c2ccc(Cl)cc2)o1)c1c(N)n(Cc2ccccc2)c(=O)[nH]c1=O,.,-1,.,.,.
Cc1cc(C(=O)COC(=O)c2ccc[nH]c2=O)c(C)n1-c1ccccc1,36*,72*,62*,59,49*
CC1CCc2c(sc(NC(=O)C3=COCCO3)c2C(N)=O)C1 (stereo not given),.,55*,.,.,.
CCN1CCN(S(=O)(=O)c2ccc(Cl)c(C(=O)N(C)Cc3ccco3)c2)CC1,.,3,.,.,.
Cc1ccc2nc(-c3ccncc3)[nH]c2c1,.,17,.,.,.
CN1/C(=C\C(=O)c2cccs2)Sc2ccccc21,-75,64*,28,130,-30
CCCCCCCCCCCCCCCC[n+]1ccccc1,.,95*,.,.,.
Nc1nc(-c2ccccc2)c(-c2ccc([N+](=O)[O-])cc2)s1,3,32,26,111,-11
CN=C(c1ccco1)n1c(=S)nc(-c2ccco2)n(C)c1=S,-3,-1,-5,135*,-36
O=C(c1ccco1)N1CCN(C(=S)Nc2ccc(Br)cc2Cl)CC1,.,-7,.,.,.
Cc1ccc(-c2noc(-c3ccoc3C)n2)cc1,-59,13,38,138*,-43
Cn1c(SCc2cccnc2)nc2c(c1=O)SCC2,7,-23,10,102,2
CCC(c1nnnn1-c1ccc2c(c1)OCCO2)N1CCN(c2ccccc2OC)CC1 (stereo not given),.,-1,.,.,.
O=C(N/N=C/c1cccc(OC2CSC2)c1)c1ccccc1O,0,16,27,130,-23
O=C(O)c1cccc(COc2ccc(CO)cc2Cl)c1,.,67*,32,.,.
C[C@H](CO)N1C[C@H](C)[C@@H](CN(C)C(=O)NC2CCCCC2)Oc2c(NS(=O)(=O)c3ccccc3)cccc2C1=O,.,50*,.,.,.
Cc1cc(C)nc(N/N=C/c2c[nH]c3ccccc23)n1,8,-1,16,115,-11
COc1ccc(CC(=O)N(Cc2ccccc2)c2cccc(C)c2)cc1OC,.,-14,.,.,.
C=CCn1c(NC(=O)c2ccc(C)cc2)nc2ccccc21,.,11,.,.,.
NC(Cc1ccc(Cl)cc1)c1csc(NC(=O)NCC2CCCCC2)n1 (stereo not given),.,86*,.,.,.
SMILES,STAT1 blocker,TRAIL sens C8,PPC-1+TRAIL kill,STAT3 act,STAT3 blocker
CCN1CCC(O)(/C=C/c2ccc(C(C)C)cc2)C(C(=O)/C=C/c2ccc(C(C)C)cc2)C1 (stereo not given),.,87*,.,.,.
CCOC(=O)c1sc(NC(=O)Nc2ccc(F)cc2)nc1C,-67,51*,42,103,-6
CC(C)(C)c1ccc(C(=O)Nc2cccc(C(=O)N3CCOCC3)c2)cc1,.,63*,.,.,.
Cc1nc2cc(-c3ccccc3)nn2c(N)c1-c1ccccc1,.,66*,.,.,.
CC(C(=O)Nc1ccc(Cl)cc1)N1C(=O)NC2(CCCC2)C1=O (stereo not given),.,12,.,.,.
CN(C)c1cccc(C(=O)N/N=C/c2ccsc2)c1,-27,58*,31,109,-6
COc1c2c(c(OC)c3ccccc13)[C@]1(OC2)O[C@H](CCO)C[C@H](O)[C@H]1O,.,0,.,.,.
O=C(/C=C/c1ccccc1)Nc1ccc(Br)cn1,-47,-8,0,91,17
O=C(CC(Nc1ccccc1Cl)C(=O)OCC(=O)c1cccs1)c1ccccc1 (stereo not given),-26,14,22,92,16
O=C(COC(=O)C1CCN(c2ccc(C(F)(F)F)cn2)CC1)NCc1ccc(F)cc1,.,5,.,.,.
CCCCNC(=O)C[C@@H]1C[C@@]2(C(=O)OC)CCCCC=C2N(Cc2ccccc2)C1=O,.,-12,.,.,.
CC(C)CC1c2[nH]c3ccccc3c2CCN1CCCn1cccn1 (stereo not given),8,25,-6,133*,-31
O=S1(=O)N[C@@H](Cc2ccccc2)COc2cc(N3CCN(Cc4ccccc4F)CC3)ccc21,.,-10,.,.,.
O=C(NC(c1ccc(-c2ccccc2)cc1)c1cnccn1)C1CCN(CCCOc2ccccc2)CC1 (stereo not given),.,26,.,.,.
O=C(Cc1csc(NC(=O)Nc2ccc(Cl)cc2)n1)NCc1ccccn1,.,54*,.,.,.
C#CCN(C[C@@H]1[C@@H](OC(=O)Nc2cccs2)[C@@H](OC(=O)Nc2cccs2)Cn2c(=O)ccc(=O)n21)S(=O)(=O)c1ccc(C)cc1,.,86*,.,.,.
CC(=O)c1ccc(NC(=O)CSc2nc(N)c3cc4c(nc3n2)CCCC4)cc1,-18,52*,23,105,-8
Cc1nc(N)nc(N)c1-c1ccc([N+](=O)[O-])cc1,.,75*,.,.,.
CCNC1=C(Cl)C(=O)c2ccccc2C1=O,-5,3,7,94,4
CC(=O)c1cccc(NC(=O)c2ccc3c(c2)CCCC3)c1,.,36,.,.,.
C(=Cc1c[nH]c2ccccc12)c1ccc2ccccc2n1,.,71*,.,.,.
C=CCOC(=O)Nc1nc(CCNC(=O)OC(C)(C)C)c(C(=O)O)s1,.,-7,.,.,.
Cc1ccc(S(=O)(=O)N2CCC(C(=O)NCCc3ccc(S(N)(=O)=O)cc3)CC2)cc1,3,-6,53*,99,7
CC(C)c1ccc2[nH]c(O)c(N=NC(=O)c3cccc(S(=O)(=O)Nc4cccc(Cl)c4)c3)c2c1,.,50*,6,.,.
C/C(=N\Nc1ccc(F)cc1F)c1ccc(N2CCOCC2)cc1,-15,-5,11,133*,-30
CN1CCN(C(=O)c2ccc(-c3cnn(C)c3)c3ccoc23)CC1,.,-23,.,.,.
COc1ccc2[nH]c3c(N4CCc5ccccc5C4)ncnc3c2c1,.,43,44,.,.
COn1c(SC2CCCCC2)nc2ccccc2c1=O,3,67*,-7,96,7
CCc1cc2c(COC(=O)c3cc(S(=O)(=O)N4CCOCC4)ccc3F)cc(=O)oc2cc1O,.,75*,.,.,.

# High-throughput results from PubChem BioAssay.
